From ChEMBL document CHEMBL4706596, “Synthesis, biological evaluation, in silico modeling and crystallization of novel small monocationic molecules with potent antiproliferative activity by dual mechanism” (Eur J Med Chem, 2020)

Assays:
[1] = tested on: HT-29; test: Antiproliferative activity against human HT-29 cells assessed as inhibition of cell proliferation; assay type: functional
Summary of the method: (§1)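 Cells seeded at 8 × 10³/well and held 18 h at 37 °C, 5% CO₂. Medium then replaced with compound at several concentrations for 72 h at 37 °C, followed by MTT viability read-out. GI50 is taken against cells given the maximum DMSO (0.25%), which is set as 100% viability. Dose-response curves come from at least three independent experiments run in triplicate and are reported as mean ± SE.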

[2] = tested on: HeLa; test: Antiproliferative activity against human HeLa cells assessed as inhibition of cell proliferation; assay type: functional; summary of the method: as §1
[3] = tested on: CCRF-CEM; test: Antiproliferative activity against human CCRF-CEM cells assessed as inhibition of cell proliferation; assay type: functional; summary of the method: as §1
[4] = tested on: RS4-11; test: Antiproliferative activity against human RS4-11 cells assessed as inhibition of cell proliferation; assay type: functional; summary of the method: as §1
[5] = tested on: HeLa; test: Antiproliferative activity against human HeLa cells assessed as inhibition of cell proliferation incubated for 72 hrs by MTT assay; assay type: functional; summary of the method: as §1
[6] = molecular target: T1, Choline kinase alpha (Homo sapiens, UniProt P35790); test: Binding affinity to human CKalpha1 assessed as dissociation constant by spectroflurometry
Summary of the method: (§2)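 Purified human CK (cloned as reported earlier) at 1 µM was titrated with compound in 25 mM Tris, 150 mM NaCl, pH 7.5 at 25 °C. Compound ranges were 0.1–10 µM for CKα1 and 0.5–200 µM for CKβ. Tryptophan quenching was read with excitation at 280 nm, emission 300–400 nm and 5 nm slits. DMSO-matched controls were run, and Kd was fitted to a single-site model. Results are given as mean ± SD.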
Target sequence in this assay (P35790 whole entry): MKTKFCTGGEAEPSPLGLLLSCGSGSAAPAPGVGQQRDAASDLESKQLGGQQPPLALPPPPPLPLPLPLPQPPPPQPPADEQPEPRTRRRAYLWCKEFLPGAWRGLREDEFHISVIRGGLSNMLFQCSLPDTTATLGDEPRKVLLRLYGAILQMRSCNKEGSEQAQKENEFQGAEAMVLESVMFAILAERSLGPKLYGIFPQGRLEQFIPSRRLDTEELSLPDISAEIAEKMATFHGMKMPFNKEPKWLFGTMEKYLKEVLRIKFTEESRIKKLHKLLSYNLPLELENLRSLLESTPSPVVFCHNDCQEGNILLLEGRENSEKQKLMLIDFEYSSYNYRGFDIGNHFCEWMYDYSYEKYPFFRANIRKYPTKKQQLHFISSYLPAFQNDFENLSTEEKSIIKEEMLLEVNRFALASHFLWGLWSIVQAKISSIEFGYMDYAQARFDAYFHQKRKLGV

[7] = Inhibition of [methyl-14C]choline uptake in human HepG2 cells at 30 uM incubated for 10 mins followed by removal of medium containing compound and subsequent addition of [methyl-14C]choline measured after 5 mins relative to control; assay type: functional; settings: HepG2, 10 min
Summary of the method: (§3)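 Cells at 200,000/well were incubated for 10 min at 37 °C in medium with or without CKα1 inhibitor. The medium was then removed and cells were exposed to [methyl-¹⁴C]choline (31 Ci/mol) for 5 min at 37 °C. Uptake was stopped by aspiration and two ice-cold PBS washes containing choline. Inhibition is expressed as % of untreated control.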

[8] = molecular target: T1, Choline kinase alpha; test: Inhibition of human CKalpha1 assessed as reduction in 14C incorporation from [methyl-14C]choline to […] at 10 uM using [methyl-14C]choline as substrate preincubated for 5 mins in presence of ATP and MgCl2 followed by substrate addition and measured after 10 mins by liquid scintillation counting method relative to control; settings: time 15.0 min
Summary of the method: (§4)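 Purified human CKα1 (20 ng) in 100 mM Tris pH 8.5 with 10 mM MgCl₂ and 10 mM ATP, DMSO ≤0.1%, was preincubated 5 min at 37 °C. Reaction was started with 1 mM [methyl-¹⁴C]choline (4500 dpm/nmol), run 10 min at 37 °C and stopped in boiling water. Product was separated by silica TLC, scraped and scintillation-counted against DMSO controls. At least three experiments were run; IC50 was obtained from sigmoidal dose-response fits.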
Target sequence in this assay (P35790 whole entry, looked up): as the sequence (P35790 whole entry) above

[9] = Inhibition of [methyl-14C]choline uptake in human HT-29 cells at 10 uM incubated for 10 mins followed by removal of medium containing compound and subsequent addition of [methyl-14C]choline measured after 5 mins relative to control; assay type: functional; settings: HT-29, 10 min; summary of the method: as §3
[10] = tested on: RS4-11; test: Antiproliferative activity against human RS4-11 cells assessed as inhibition of cell proliferation incubated for 72 hrs by MTT assay; assay type: functional; summary of the method: as §1
[11] = Inhibition of [methyl-14C]choline uptake in human HepG2 cells at 10 uM incubated for 10 mins followed by removal of medium containing compound and subsequent addition of [methyl-14C]choline measured after 5 mins relative to control; assay type: functional; settings: HepG2, 10 min; summary of the method: as §3
[12] = tested on: CCRF-CEM; test: Antiproliferative activity against human CCRF-CEM cells assessed as inhibition of cell proliferation incubated for 72 hrs by MTT assay; assay type: functional; summary of the method: as §1
[13] = tested on: HT-29; test: Antiproliferative activity against human HT-29 cells assessed as inhibition of cell proliferation incubated for 72 hrs by MTT assay; assay type: functional; summary of the method: as §1
[14] = molecular target: Choline/ethanolamine kinase (Homo sapiens, UniProt Q9Y259); test: Binding affinity to human CKbeta assessed as dissociation constant by spectroflurometry; summary of the method: as §2
Chain of Choline/ethanolamine kinase (Q9Y259 whole entry): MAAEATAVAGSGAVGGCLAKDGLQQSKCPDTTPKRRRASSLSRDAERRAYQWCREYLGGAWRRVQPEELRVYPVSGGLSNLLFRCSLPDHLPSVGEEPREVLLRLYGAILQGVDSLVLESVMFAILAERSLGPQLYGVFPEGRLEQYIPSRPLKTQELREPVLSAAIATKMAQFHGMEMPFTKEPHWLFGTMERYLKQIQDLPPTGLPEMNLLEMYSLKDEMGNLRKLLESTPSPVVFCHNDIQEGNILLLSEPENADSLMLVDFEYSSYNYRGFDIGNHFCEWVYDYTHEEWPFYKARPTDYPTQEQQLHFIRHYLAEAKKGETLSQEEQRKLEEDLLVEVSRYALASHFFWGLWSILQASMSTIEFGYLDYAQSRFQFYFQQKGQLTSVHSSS

[15] = molecular target: T1, Choline kinase alpha; test: Inhibition of human CKalpha1 assessed as reduction in 14C incorporation from [methyl-14C]choline to […] at 30 uM using [methyl-14C]choline as substrate preincubated for 5 mins in presence of ATP and MgCl2 followed by substrate addition and measured after 10 mins by liquid scintillation counting method relative to control; settings: time 15.0 min; summary of the method: as §4
Target sequence in this assay (P35790 whole entry, looked up): as the sequence (P35790 whole entry) above

[16] = Inhibition of [methyl-14C]choline uptake in human HT-29 cells at 30 uM incubated for 10 mins followed by removal of medium containing compound and subsequent addition of [methyl-14C]choline measured after 5 mins relative to control; assay type: functional; settings: HT-29, 10 min; summary of the method: as §3
[17] = species on record: Homo sapiens; test: Selectivity index, ratio of Kd for human CKbeta to Kd for human CKalpha1
[18] = molecular target: T1, Choline kinase alpha; test: Inhibition of human CKalpha1 assessed as reduction in 14C incorporation from [methyl-14C]choline to […] using [methyl-14C]choline as substrate preincubated for 5 mins in presence of ATP and MgCl2 followed by substrate addition and measured after 10 mins by liquid scintillation counting method relative to control; summary of the method: as §4
Target sequence in this assay (P35790 whole entry): as above

[19] = tested on: HeLa; test: Induction of cell cycle arrest in human HeLa cells assessed as accumulation at S phase at 2.5 uM incubated for 24 hrs by PI staining based flowcytometry analysis (reference value: 32.30 %); assay type: functional
[20] = tested on: HeLa; test: Induction of cell cycle arrest in human HeLa cells assessed as accumulation at S phase at 1 uM incubated for 24 hrs by PI staining based flowcytometry analysis (reference value: 32.30 %); assay type: functional
[21] = tested on: HeLa; test: Induction of cell cycle arrest in human HeLa cells assessed as accumulation at G0/G1 phase at 1 uM incubated for 24 hrs by PI staining based flowcytometry analysis (reference value: 57 %); assay type: functional
[22] = tested on: HeLa; test: Induction of apoptosis in human HeLa cells measured for 48 hrs by annexin V-FITC and PI staining based flowcytometry analysis; assay type: functional, cell-based; settings: dose 2.5-5 µM
Summary of the method: (§5)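 Treated cells were collected at different times, dual-stained with annexin V-FITC (phosphatidylserine exposure) and propidium iodide (DNA), and analysed by bi-parametric flow cytometry.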

[23] = tested on: HeLa; test: Induction of cell cycle arrest in human HeLa cells assessed as accumulation at G2/M phase at 1 uM incubated for 24 hrs by PI staining based flowcytometry analysis (reference value: 10.7 %); assay type: functional
[24] = tested on: HT-29; test: Induction of cell cycle arrest in human HT-29 cells assessed as accumulation at S phase at 1 uM incubated for 24 hrs by PI staining based flowcytometry analysis (reference value: 27.40 %); assay type: functional
[25] = tested on: HT-29; test: Induction of cell cycle arrest in human HT-29 cells assessed as accumulation at S phase at 2.5 uM incubated for 24 hrs by PI staining based flowcytometry analysis (reference value: 27.40 %); assay type: functional
[26] = tested on: HeLa; test: Induction of apoptosis in human HeLa cells at 2.5 to 5 uM by annexin V-FITC and PI staining based flowcytometry analysis; assay type: functional, cell-based; settings: dose 2.5-5 µM, time 24-48 hrs, TDE = time-dependent effect; summary of the method: as §5
[27] = tested on: HT-29; test: Induction of mitochondrial membrane potential loss in human HT-29 cells measured for 48 hrs by JC1 staining based flow cytometry analysis; assay type: functional, cell-based; settings: dose 2.5-5 µM
Summary of the method: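 Cells were treated with compound, then stained with the fluorescent dye JC-1. Loss of mitochondrial membrane potential was monitored by flow cytometry.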

[28] = tested on: HT-29; test: Induction of apoptosis in human HT-29 cells measured for 48 hrs by annexin V-FITC and PI staining based flowcytometry analysis; assay type: functional, cell-based; settings: dose 2.5-5 µM; summary of the method: as §5
[29] = tested on: HT-29; test: Induction of cell cycle arrest in human HT-29 cells assessed as accumulation at G2/M phase at 2.5 uM incubated for 24 hrs by PI staining based flowcytometry analysis (reference value: 12.40 %); assay type: functional
[30] = tested on: HeLa; test: Induction of cell cycle arrest in human HeLa cells assessed as accumulation at G0/G1 phase at 2.5 uM incubated for 24 hrs by PI staining based flowcytometry analysis (reference value: 57 %); assay type: functional
[31] = tested on: HT-29; test: Induction of cell cycle arrest in human HT-29 cells assessed as accumulation at G0/G1 phase at 2.5 uM incubated for 24 hrs by PI staining based flowcytometry analysis (reference value: 60.20 %); assay type: functional
[32] = tested on: HT-29; test: Induction of apoptosis in human HT-29 cells at 2.5 to 5 uM by annexin V-FITC and PI staining based flowcytometry analysis; assay type: functional, cell-based; settings: dose 2.5-5 µM, time 24-48 hrs, TDE = time-dependent effect; summary of the method: as §5
[33] = tested on: HeLa; test: Induction of mitochondrial membrane potential loss in human HeLa cells by JC1 staining based flow cytometry analysis; settings: dose 2.5-5 µM
[34] = tested on: HT-29; test: Induction of cell cycle arrest in human HT-29 cells assessed as accumulation at G2/M phase at 1 uM incubated for 24 hrs by PI staining based flowcytometry analysis (reference value: 12.40 %); assay type: functional
[35] = tested on: HT-29; test: Induction of cell cycle arrest in human HT-29 cells assessed as increase accumulation of G0/G1 phase incubated for 24 hrs by PI staining based flowcytometry analysis; settings: dose 1-2.5 µM
[36] = tested on: HT-29; test: Induction of cell cycle arrest in human HT-29 cells assessed as accumulation at G0/G1 phase at 1 uM incubated for 24 hrs by PI staining based flowcytometry analysis (reference value: 60.20 %); assay type: functional
[37] = tested on: HeLa; test: Induction of cell cycle arrest in human HeLa cells assessed as accumulation at G2/M phase at 2.5 uM incubated for 24 hrs by PI staining based flowcytometry analysis (reference value: 10.70 %); assay type: functional

Structure (SMILES) | GI50 [1] [nM] | GI50 [2] [nM] | GI50 [3] [nM] | GI50 [4] [nM] | GI50 [5] [nM] | Kd [6] [nM] | inhibition at 30 µM [7] [%] | inhibition [8] [%] | inhibition at 10 µM [9] [%] | GI50 [10] [nM] | inhibition at 10 µM [11] [%] | GI50 [12] [nM] | GI50 [13] [nM] | Kd [14] [nM] | inhibition [15] [%] | inhibition at 30 µM [16] [%] | Ratio [17] | IC50 [18] [nM] | also measured
CN(c1ccccc1)c1cc[n+](Cc2ccc(-c3ccc(C[n+]4ccc(N(C)c5ccccc5)c5ccc(Cl)cc54)cc3)cc2)c2cc(Cl)ccc12 | 400 | 830 | 610 | 170 | – | – | – | – | – | – | – | – | – | – | – | – | – | – | –
CN(c1ccccc1)c1cc[n+](Cc2ccc(-c3ccccc3)cc2)c2cc(Cl)ccc12 | – | – | – | – | 1700 | 185 | 94.8 | 38.6 | 85.5 | 1400 | 87.2 | 1700 | 850 | 20000 | 76 | 93.3 | 108 | 12600 | –
CN(C)c1cc[n+](Cc2ccc(CCCCc3ccc(C[n+]4ccc(N(C)C)cc4)cc3)cc2)cc1 | 1900 | 1900 | 210 | 1000 | – | – | – | – | – | – | – | – | – | – | – | – | – | – | –
Clc1ccc2c(N3CCCCCC3)cc[n+](Cc3ccc(-c4ccccc4)cc3)c2c1.[Br-] | – | – | – | – | 360 | 370 | 95.5 | 74.4 | 86.9 | 60 | 88.2 | 150 | 90 | 63000 | 94.4 | 96.7 | 171 | 6740 | Activity [19]: 27.31%; Activity [20]: 25.23%; Activity [21]: 67.47%; Activity [22]: Dose-dependent effect; Activity [23]: 7.31%; Activity [24]: 5.1%; Activity [25]: 5.8%; Activity [26]: Tde; Activity [27]: Dose-dependent effect; Activity [28]: Dose-dependent effect; Activity [29]: 7.9%; Activity [30]: 66.27%; Activity [31]: 86.3%; Activity [32]: Tde; Activity [33]: Dose-dependent effect; Activity [34]: 6.9%; Activity [35]: Dose-dependent effect; Activity [36]: 88%; Activity [37]: 4.5%
